{"source": "paper PMC6957252", "about": "(Bioorganic & medicinal chemistry, 2016)", "key": {"[1]": {"target": "human TRPV1 heterologously expressed in Chinese hamster ovary (CHO) cells (Homo sapiens, UniProt Q8NER1)", "sequence (Q8NER1 whole entry)": "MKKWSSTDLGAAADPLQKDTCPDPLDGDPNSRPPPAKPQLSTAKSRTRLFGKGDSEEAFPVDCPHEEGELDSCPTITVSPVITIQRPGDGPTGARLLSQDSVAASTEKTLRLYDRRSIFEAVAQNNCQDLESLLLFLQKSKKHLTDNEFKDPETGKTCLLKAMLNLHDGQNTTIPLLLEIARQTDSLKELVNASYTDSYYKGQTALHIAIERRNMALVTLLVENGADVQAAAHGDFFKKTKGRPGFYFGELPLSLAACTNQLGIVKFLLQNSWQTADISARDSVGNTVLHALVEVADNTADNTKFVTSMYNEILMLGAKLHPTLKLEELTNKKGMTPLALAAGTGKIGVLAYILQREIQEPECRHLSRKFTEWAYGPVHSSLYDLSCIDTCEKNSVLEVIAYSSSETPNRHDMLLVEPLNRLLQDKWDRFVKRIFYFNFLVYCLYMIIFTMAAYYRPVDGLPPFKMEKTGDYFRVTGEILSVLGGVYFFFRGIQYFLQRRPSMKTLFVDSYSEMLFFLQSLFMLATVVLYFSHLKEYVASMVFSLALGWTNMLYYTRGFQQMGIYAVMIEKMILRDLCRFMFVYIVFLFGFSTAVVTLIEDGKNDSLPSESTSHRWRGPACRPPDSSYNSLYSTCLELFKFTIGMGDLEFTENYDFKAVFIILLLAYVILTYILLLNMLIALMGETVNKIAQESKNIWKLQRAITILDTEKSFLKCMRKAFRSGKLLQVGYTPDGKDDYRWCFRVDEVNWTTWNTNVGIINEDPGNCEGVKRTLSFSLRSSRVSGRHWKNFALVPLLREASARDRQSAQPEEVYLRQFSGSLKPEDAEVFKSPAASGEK", "format": "cell-based", "in_short": "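45Ca2+ uptake in CHO cells heterologously expressing human TRPV1. […] Ki is calculated to account for competition between capsaicin and antagonist. In agonist mode, 300 nM capsaicin (saturating) defines maximal response, and absence or weakness of uptake is scored as no or weak effect. Values are mean ± SEM of at least three experiments.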"}, "[2]": {"details": "in vivo; cited from earlier work"}, "[3]": {"details": "neuropathic pain model; cited from earlier work"}, "[4]": {"target": "human TRPV1 (Homo sapiens, UniProt Q8NER1)", "sequence (Q8NER1 whole entry)": "as above", "assay": "binding competition assay with [3H]RTX", "details": "ratio of Ki versus 1S", "in_short": "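Competition binding of [3H]RTX to human TRPV1 heterologously expressed in CHO cells. Binding affinity reported as Ki. Values are mean ± SEM of at least three experiments.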"}}, "data": [{"molecule": "CC(C(=O)NCc1ccc(C(F)(F)F)nc1N(Cc1ccccc1)S(=O)(=O)c1ccccc1)c1ccc(NS(C)(=O)=O)c(F)c1", "note": "(stereo not shown) [Compound 12, N-((2-(N-Benzylphenylsulfonamido)-6-(trifluoromethyl)pyridin-3-yl)methyl)-2-(3-fluoro-4-(methylsulfonamido)phenyl)propanamide]", "values": [{"measurement": "fold reduction in antagonism compared to lead compound 1", "setting": "[1]; ratio of Ki(ant) versus compound 1", "value": 2.5, "unit": "fold"}]}, {"molecule": "COc1ccc(CN(c2nc(C(F)(F)F)ccc2CNC(=O)C(C)c2ccc(NS(C)(=O)=O)c(F)c2)S(=O)(=O)c2ccccc2)cc1", "note": "(stereo not shown) [Compound 19, 2-(3-Fluoro-4-(methylsulfonamido)phenyl)-N-((2-(N-(4-methoxybenzyl)phenyl-sulfonamido)-6-(trifluoromethyl)pyridin-3-yl)methyl)propanamide]", "values": [{"measurement": "fold more potent antagonism than 12", "setting": "[1]; ratio of Ki(ant) versus 12", "value": "ca. 3 fold"}]}, {"molecule": "CC1CCN(c2nc(C(F)(F)F)ccc2CNC(=O)C(C)c2ccc(NS(C)(=O)=O)c(F)c2)CC1", "note": "(stereo not shown) [Compound 1]", "values": [{"measurement": "effect on capsaicin-induced hypothermia", "setting": "[2]", "value": "blocked capsaicin-induced hypothermia"}, {"measurement": "antiallodynic activity", "setting": "[3]", "value": "potent antiallodynic activity"}]}, {"molecule": "C[C@H](C(=O)NCc1ccc(C(F)(F)F)nc1N(Cc1ccccc1)S(=O)(=O)c1ccccc1)c1ccc(NS(C)(=O)=O)c(F)c1", "note": "[Compound 12S, (S)-N-((2-(N-Benzylphenylsulfonamido)-6-(trifluoromethyl)pyridin-3-yl)methyl)-2-(3-fluoro-4-(methylsulfonamido)phenyl)propanamide]", "values": [{"measurement": "fold increase in binding affinity compared to 1S", "setting": "[4]", "value": 5, "unit": "fold"}, {"measurement": "fold decrease in antagonism compared to 1S", "setting": "[1]; ratio of Ki(ant) versus 1S", "value": 1.5, "unit": "fold"}]}, {"molecule": "CC(C(=O)NCc1ccc(C(F)(F)F)nc1NS(=O)(=O)c1ccccc1)c1ccc(NS(C)(=O)=O)c(F)c1", "note": "(stereo not shown) [Compound 6, 2-(3-Fluoro-4-(methylsulfonamido)phenyl)-N-((2-(phenylsulfonamido)-6-(triflu-oromethyl)pyridin-3-yl)methyl)propanamide]", "values": [{"measurement": "activity on hTRPV1 (in words)", "setting": "[1]; binding affinity and antagonism, Table 1 series", "value": "little activity"}]}]}
